Measurements as given in ChEMBL document CHEMBL3297688, “New orally active dual enkephalinase inhibitors (DENKIs) for central and peripheral pain treatment” (J Med Chem, 2014).
The source made the active and inactive calls.

Experiments:
Mus musculus [1] = assay: Antinociceptive activity in OF1 mouse acute central pain model at 20 mg/kg, iv after 10 mins by hot plate test relative to vehicle-treated control; assay type: functional
Summary of the method: (§1)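 Male OF1 mice, iv dosing in water/mannitol (50 mg/mL) vehicle. Hot plate at 52 ± 1 °C read 10 min post-injection. Jump latency with a 240 s cutoff, expressed as % MPE. n = 10 per group. ANOVA with Newman–Keuls or Bonferroni tests versus vehicle.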

Mus musculus [2] = assay: Antinociceptive activity in OF1 mouse acute central pain model at 150 mg/kg, po administered with EtOH/PEG400/water after 40 mins by hot plate test relative to vehicle-treated control; assay type: functional
Summary of the method: (§2)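 Oral gavage in male OF1 mice, vehicle EtOH/PEG400/H2O (10/40/50); 150 mg/kg for single-dose lines. Hot plate (52 ± 1 °C) jump latency read at 20, 40 and 60 min, 240 s cutoff, % MPE. […] ANOVA + Newman–Keuls or Bonferroni.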

Mus musculus [3] = assay: Antinociceptive activity in OF1 mouse acute central pain model at 150 mg/kg, po administered with EtOH/PEG400/water after 20 mins by hot plate test relative to vehicle-treated control; assay type: functional; summary of the method: as §2
Mus musculus [4] = assay: Antinociceptive activity in OF1 mouse acute central pain model at 150 mg/kg, po administered with EtOH/PEG400/water after 60 mins by hot plate test relative to vehicle-treated control; assay type: functional; summary of the method: as §2
Mus musculus [5] = assay: Antinociceptive activity in OF1 mouse acute central pain model at 10 mg/kg, iv administered with EtOH/Tween80/water after 10 mins by hot plate test relative to vehicle-treated control; assay type: functional
Summary of the method: (§3)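 Male OF1 mice dosed iv in ethanol/Tween80/water (1/1/8). Jump latency on a 52 ± 1 °C hot plate (240 s cutoff) read 10 min after injection, expressed as mean % MPE ± SEM. n = 18–21 per group for dose–response, n = 8 for 10 mg/kg comparisons. ED50 taken from dose–response. ANOVA + Bonferroni.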

Mus musculus [6] = assay: Antinociceptive activity in OF1 mouse persistent pain model assessed as reduction of formalin-induced paw licking at 50 mg/kg, po administered with EtOH/methyl cellulose in water 90 mins prior to formalin challenge measured after 1 to 5 mins relative to vehicle-treated control; assay type: functional; parameters: scale not given: the % may be the effect or the level left
Summary of the method: (§4)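 Male OF1 mice gavaged with 50 mg/kg in ethanol/methylcellulose 0.5% in water (1.5/98.5), 30 or 90 min before a plantar sc injection of 5% formalin (20 μL in saline). Licking time recorded over 0–5 min (early phase). n = 5–7 per group. ANOVA + Bonferroni versus vehicle.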

Mus musculus [7] = assay: Antinociceptive activity in OF1 mouse persistent pain model assessed as reduction of formalin-induced paw licking at 50 mg/kg, po administered with EtOH/methyl cellulose in water 30 mins prior to formalin challenge measured after 1 to 5 mins relative to vehicle-treated control; assay type: functional; parameters: scale not given: the % may be the effect or the level left; summary of the method: as §4
Mus musculus [8] = assay: Activity in OF1 mouse acute central pain model at 150 mg/kg, po administered as single dose by hot plate test; assay type: functional, organism-based; parameters: dose 150 mg/kg
Summary of the method: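 Hot plate at 52 ± 1 °C, male OF1 mice. Single oral dose of 150 mg/kg. Jump latency recorded with a 240 s cutoff and converted to % MPE against control latency.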

Mus musculus [9] = assay: Activity in OF1 mouse acute central pain model at 10 mg/kg, iv administered as single dose by hot plate test; assay type: functional, organism-based; parameters: dose 10 mg/kg
Mus musculus [10] = assay: Antinociceptive activity in OF1 mouse acute central pain model at 60 mg/kg, iv after 10 mins by hot plate test relative to vehicle-treated control; assay type: functional; summary of the method: as §1
Mus musculus [11] = assay: Antinociceptive activity in OF1 mouse acute central pain model at 40 mg/kg, iv after 10 mins by hot plate test relative to vehicle-treated control; assay type: functional; summary of the method: as §1
Mus musculus [12] = assay: Antinociceptive activity in iv dosed CD1 mouse administered with EtOH/cremophor/water after 10 mins by hot plate test; assay type: functional
Mus musculus [13] = assay: Antinociceptive activity in po dosed CD1 mouse after 45 mins by hot plate test; assay type: functional; details: 0.75 h
Mus musculus [14] = assay: Antinociceptive activity in OF1 mouse acute central pain model assessed as time duration of action at 40 mg/kg, iv administered with water/mannitol after 10 mins by hot plate test relative to vehicle-treated control; assay type: functional
Mus musculus [15] = assay: Antinociceptive activity in po dosed OF1 mouse acute central pain model administered with EtOH/PEG400/water after 20 mins by hot plate test relative to vehicle-treated control; assay type: functional; summary of the method: as §2
Mus musculus [16] = assay: Antinociceptive activity in iv dosed OF1 mouse acute central pain model assessed as jump latency administered with water/mannitol after 10 mins by hot plate test relative to vehicle-treated control; assay type: functional; summary of the method: as §1
Rattus norvegicus [17] = assay: Prodrug activation in rat plasma at 200 mg, po after 30 mins by LC/MS/MS analysis; details: 0.5 h
Rattus norvegicus [18] = assay: Antinociceptive activity in iv dosed Sprague-Dawley rat acute centrospinal nociception model administered with EtOH/Tween80/water after 10 to 20 mins by tail flick test relative to vehicle-treated control; assay type: functional, organism-based; details: TDE = time-dependent effect
Rattus norvegicus [19] = assay: Antinociceptive activity in Sprague-Dawley rat acute centrospinal nociception model at 100 mg/kg, po after 20 mins by tail flick test relative to vehicle-treated control; assay type: functional
Rattus norvegicus [20] = assay: Antinociceptive activity in Sprague-Dawley rat acute centrospinal nociception model at 20 mg/kg, iv administered with EtOH/Tween80/water after 10 mins by tail flick test relative to vehicle-treated control
Mus musculus [21] = assay: Antinociceptive activity in iv dosed OF1 mouse acute central pain model assessed as jump latency administered with EtOH/Tween80/water after 10 mins by hot plate test relative to vehicle-treated control; assay type: functional; summary of the method: as §3
Mus musculus [22] = assay: Antihyperalgesic activity in OF1 mouse neuropathic pain model assessed as increase in partial sciatic nerve ligation-induced reduction in thermal threshold at 25 mg/kg, po by plantar test relative to vehicle-treated control; assay type: functional, organism-based; parameters: dose 25 mg/kg
Summary of the method: (§5)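 Partial ligation of 33–50% of the sciatic nerve in male OF1 mice; sham mice operated without ligation. Tested days 10–20 post-surgery, before and 20 min after 25 mg/kg po. Mechanical threshold by von Frey filaments; thermal latency by plantar test (8–10 s baseline, 20 s cutoff, mean of three trials at 5 min intervals). Ipsilateral and contralateral paws tested. n = 6–9 per group.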

Mus musculus [23] = assay: Antinociceptive activity in OF1 mouse acute central pain model at 10 mg/kg, iv after 10 mins by hot plate test relative to vehicle-treated control; assay type: functional
Mus musculus [24] = assay: Antinociceptive activity in OF1 mouse acute central pain model assessed as time duration of action at 150 mg/kg, po administered with EtOH/PEG400/water after 20 to 60 mins by hot plate test relative to vehicle-treated control; assay type: functional; summary of the method: as §2
Mus musculus [25] = assay: Antiallodynic activity in OF1 mouse neuropathic pain model assessed as increase in partial sciatic nerve ligation-induced reduction of threshold for paw withdrawal at 25 mg/kg, po after 20 mins by von frey test relative to vehicle-treated control; assay type: functional; parameters: scale not given: the % may be the effect or the level left; summary of the method: as §5
Mus musculus [26] = assay: Antinociceptive activity in OF1 mouse acute central pain model assessed as jump latency at 10 mg/kg, iv after 10 mins by hot plate test relative to vehicle-treated control in presence of naloxone; assay type: functional, organism-based; parameters: dose 10 mg/kg
Summary of the method: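 Naloxone 0.5 mg/kg given sc before the test compound (10 mg/kg iv) in male OF1 mice. Hot plate (52 ± 1 °C) jump latency measured, 240 s cutoff. n = 7–10 per group. ANOVA followed by Bonferroni versus vehicle and versus drug alone.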

CCOC(=O)COC(=O)[C@H](C)NC(=O)C(CSSC[C@@H](N)CCSC)Cc1ccsc1 (stereo partly drawn)
Activity (Mus musculus [1]): 32%

CCC(=O)OC(OC(=O)CNC(=O)[C@@H](CSSC[C@@H](N)CCSC)Cc1ccccc1)C(C)C (stereo partly drawn)
Activity (Mus musculus [2]): 24%
Activity (Mus musculus [3]): 32%
Activity (Mus musculus [4]): 8%

CCOC(=O)OC(C)OC(=O)CNC(=O)[C@@H](CSSC[C@@H](N)CC[S+](C)[O-])Cc1ccccc1.O=CO (stereo partly drawn)
Activity (Mus musculus [5]): 30%
Activity (Mus musculus [6]): 41%
Activity (Mus musculus [7]): 54%

CSCC[C@H](N)CSSCC(Cc1ccsc1)C(=O)N[C@@H](C)C(=O)O (stereo partly drawn)
Activity (Mus musculus [8]): inactive
Activity (Mus musculus [9]): inactive

CCOC(=O)OC(C)OC(=O)[C@@H](NC(=O)[C@@H](CSSC[C@@H](N)CCSC)Cc1ccccc1)C(C)O (stereo partly drawn)
Activity (Mus musculus [10]): 84%
Activity (Mus musculus [1]): 29%
Activity (Mus musculus [11]): 61%

CCC(=O)OC(OC(=O)CNC(=O)[C@@H](CSSC[C@@H](N)CCSC)Cc1ccccc1)C1CCCCC1 (stereo partly drawn)
Activity (Mus musculus [2]): 10%
Activity (Mus musculus [3]): 8%
Activity (Mus musculus [4]): 12%

CSCC[C@H](N)CSSCC(Cc1ccsc1)C(=O)N[C@@H](C)C(=O)OC(CO)CO (stereo partly drawn)
Activity (Mus musculus [1]): 22%

CSCC[C@H](N)CSSCC(Cc1ccsc1)C(=O)N[C@@H](C)C(=O)OCCS(C)(=O)=O (stereo partly drawn)
Activity (Mus musculus [1]): 22%

CSCC[C@H](N)CSSCC(Cc1ccsc1)C(=O)N[C@@H](C)C(=O)OC(COC(C)=O)COC(C)=O (stereo partly drawn)
Activity (Mus musculus [1]): 40%

CSCC[C@H](N)CSSCC(Cc1ccsc1)C(=O)N[C@@H](C)C(=O)OC[C@H]1O[C@@H](O)[C@H](O)[C@@H](O)[C@@H]1O (stereo partly drawn)
Activity (Mus musculus [1]): 10%

C[S+]([O-])CC[C@H](N)CSSC[C@@H](Cc1ccccc1)C(=O)NCC(=O)O (stereo partly drawn)
Activity (Mus musculus [8]): inactive
Activity (Mus musculus [9]): inactive

CSCC[C@H](N)CSSC[C@@H](Cc1ccccc1)C(=O)NCC(=O)O
Activity (Mus musculus [8]): inactive
Activity (Mus musculus [9]): inactive

CCOC(=O)OC(C)OC(=O)[C@H](C)NC(=O)C(CSSC[C@@H](N)CCSC)Cc1ccsc1 (stereo partly drawn)
Activity (Mus musculus [1]): 44%

CSCC[C@H](N)CSSC[C@@H](Cc1ccccc1)C(=O)N[C@@H](C)C(=O)OCc1ccccc1
ED50 (Mus musculus [12]): 3 mg/kg
ED50 (Mus musculus [13]): 410 mg/kg

CCOC(=O)OC(OC(=O)CNC(=O)[C@@H](CSSC[C@@H](N)CCSC)Cc1ccccc1)C1CCCCC1 (stereo partly drawn)
Activity (Mus musculus [2]): 3%
Activity (Mus musculus [3]): 17%
Activity (Mus musculus [4]): 8%

CSCC[C@H](N)CSSCC(Cc1ccsc1)C(=O)N[C@@H](C)C(=O)OC[C@H](COC(C)=O)OC(C)=O (stereo partly drawn)
Activity (Mus musculus [1]): 29%

CCOC(=O)OC(OC(=O)CNC(=O)[C@@H](CSSC[C@@H](N)CCSC)Cc1ccccc1)C(C)C (stereo partly drawn)
Activity (Mus musculus [2]): 18%
Activity (Mus musculus [3]): 46%
Activity (Mus musculus [4]): 0%

CSCC[C@H](N)CSSC[C@@H](Cc1ccccc1)C(=O)N[C@H](C(=O)O)[C@@H](C)O
Activity (Mus musculus [8]): inactive
Activity (Mus musculus [9]): inactive

CCOC(=O)OC(C)OC(=O)CNC(=O)[C@@H](CSSC[C@@H](N)CCSC)Cc1ccccc1.O=CO (stereo partly drawn)
Time (Mus musculus [14]): <40 min
ED50 (Mus musculus [15]): 133 mg/kg
Activity (Mus musculus [16]): Dose-dependent effect
ED50 (Mus musculus [16]): 16 mg/kg
Drug metabolism (Rattus norvegicus [17]): 98%
Activity (Mus musculus [5]): 78%
Activity (Rattus norvegicus [18]): tde
Activity (Rattus norvegicus [19]): 10%
Activity (Mus musculus [1]): 58%
Emax at 20 mg/kg (Rattus norvegicus [20]): 40%
Activity (Mus musculus [21]): Dose-dependent effect
ED50 (Mus musculus [21]): 4.5 mg/kg
Activity (Mus musculus [22]): Active
Activity (Mus musculus [23]): 35%
Activity (Mus musculus [6]): 41%
Time (Mus musculus [24]): <1 h
Activity (Mus musculus [25]): 51%
Activity (Mus musculus [2]): 28%
Activity (Mus musculus [11]): 97%
Activity (Mus musculus [7]): 41%
Activity (Mus musculus [26]): inactive
Activity (Mus musculus [3]): 58%
Activity (Mus musculus [4]): 7%
